# Measurements reported in article PMC10443334 (Microbial Biotechnology, 2023).
# Where a SMILES comes first, the peptide text is derived from it. Bridges are numbered along the chain shown (N, C = ends). [ ]: non-standard residue; d: D form. The star is where a group is joined. X1 = CC[C@H](C)CCCCC(=O)*; Dab = NCC[C@H](N)C(=O)O
# Assays:
# THP-1 cells [1] = assay: NF-κB activation western blot; type: cell-based, human; conditions: TAK242 1 μM (infection) or 100 nM (LPS) for 1 h
# Method in brief: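 THP-1 cells were differentiated with PMA (10 ng/mL, 48 h). For infection, cells got TAK242 1 μM for 1 h, then washed log-phase BL21/pEmpty or BL21/pMCR-1 at MOI 50 in serum-free medium with kanamycin and IPTG for 4 h. For LPS, cells got TAK242 100 nM for 1 h, then purified LPS (1 μg/mL) for 4 h. Cell extracts were western blotted and relative band levels quantified.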
# THP-1 cells [2] = assay: LDH release and caspase 1 western blot after OMV stimulation; type: cell-based, human; conditions: Wed 50 μM pre-treatment for 2 h, OMVs 20 μg protein/mL
# Method in brief: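 PMA-differentiated (10 ng/mL, 48 h) THP-1 macrophages were pre-treated with DMSO or 50 μM Wed, then exposed to OMVs (20 μg protein/mL) for 4 h at 37°C, 5% CO2. OMVs came from 8 h LB culture supernatants, filtered, concentrated on 100-kDa filters and pelleted at 150,000 g for 3 h. LDH in media was read by kit as % of 0.1% Triton X-100 lysis; lysates were western blotted with chemiluminescent quantitation.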
# BL21/pMCR-1 [3] = assay: Microdilution MIC/MBC; type: cell-based, E. coli; conditions: MIC ratio BL21/pMCR-1 vs BL21/pEmpty
# Method in brief: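 Broth microdilution MIC/MBC followed CLSI. Strains were E. coli BL21 carrying pET28a-mcr-1 or empty pET28a, grown in LB (pH 7.2–7.4) with 50 μg/mL kanamycin. MCR-1 expression was induced with 0.5 mM IPTG at 37°C with shaking at 220 rpm.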
# BL21/pMCR-1 [4] = assay: Time-killing kinetics; type: cell-based, E. coli; conditions: 16 μg/mL, 1 × 10^5 CFU/mL, IPTG, 37°C, agar plate dilution count
# Method in brief: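 Suspensions of IPTG-induced BL21/pMCR-1 (1 × 10^5 CFU/mL) were sub-cultured into tubes with IPTG, with or without test compound at 4 × MIC, at 37°C. Viable counts were taken by agar plate dilution at fixed time intervals. Data are mean ± SD from three independent experiments.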
smiles,measurement,setting,value
"CCOC(=O)C1=CCCC[C@H]1S(=O)(=O)Nc1ccc(F)cc1Cl [TAK242, Resatorvid]",p-P65 and p-IκB after infection or LPS stimulation,THP-1 cells [1],inhibited
"COc1cc(O)c2c(c1)oc(=O)c1c3cc(O)c(O)cc3oc21 [Wed, wedelolactone]",macrophage cell death and caspase-1 processing after OMV stimulation,THP-1 cells [2],markedly reduced
"CC[C@H](C)CCCCC(=O)N[C@@H](CCN)C(=O)N[C@H](C(=O)N[C@@H](CCN)C(=O)N[C@H]1CCNC(=O)[C@H]([C@@H](C)O)NC(=O)[C@H](CCN)NC(=O)[C@H](CCN)NC(=O)[C@H](CC(C)C)NC(=O)[C@@H](Cc2ccccc2)NC(=O)[C@H](CCN)NC1=O)[C@@H](C)O [polymyxin B, Polymyxin B sulphate] (X1-[Dab]T[Dab][Dab][Dab][dF]L[Dab][Dab]T; lactam 4-C (inferred); N-terminus assumed)",increase of MIC against BL21/pMCR-1 compared to BL21/pEmpty,BL21/pMCR-1 [3],8 fold
same,time to eradicate all bacteria (time-kill kinetics),BL21/pMCR-1 [4],4 h
